Data reported in ChEMBL document CHEMBL4364261, “Positive Charge Patterning and Hydrophobicity of Membrane-Active Antimicrobial Peptides as Determinants of Activity, Toxicity, and Pharmacokinetic Stability” (J Med Chem, 2019).
Active and inactive are the calls of the source. The rule behind the calls is not given here.

Assays:
Pseudomonas aeruginosa [1] = assay: Antibacterial activity against Pseudomonas aeruginosa PAO1 measured after 20 hrs by microtiter dilution method; assay type: functional; details: PAO1, 20 h
Outline: (§1)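 Mueller-Hinton broth microdilution; 2-fold serial dilutions of peptide from 0 to 50 μM incubated 20 h at 37 °C with 50 000 cfu/well from an overnight MHB culture. Bacterial growth read as background-subtracted OD600. MIC recorded as the peptide concentration at which growth is inhibited. P. aeruginosa isolates came from sputum of cystic fibrosis patients with infections persisting after inhaled tobramycin.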

Escherichia coli [2] = assay: Binding affinity to Escherichia coli lipid extract liposome membrane at 25 uM by CD spectroscopic analysis; assay type: cell membranes
Outline: (§2)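 CD spectra of 25 μM peptide in 10 mM Tris, 10 mM NaCl, pH 7.4, with 2 mg/mL E. coli total lipid extract or POPC liposomes, equilibrated overnight. Helicity judged at 222 nm. Average of at least three independent experiments.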

Lipid bilayer [3] = assay: Binding affinity to POPC membrane at 25 uM by CD spectroscopic analysis; assay type: ADME; outline: as §2
Pseudomonas aeruginosa [4] = assay: Antibacterial activity against tobramycin-pretreated Pseudomonas aeruginosa isolate 330 after 20 hrs by microtiter dilution method; assay type: functional; outline: as §1
Pseudomonas aeruginosa [5] = assay: Antibacterial activity against tobramycin-pretreated Pseudomonas aeruginosa isolate 214 measured after 20 hrs by microtiter dilution method; assay type: functional; outline: as §1
Escherichia coli [6] = assay: Binding affinity to Escherichia coli lipid extract liposome membrane at 10 uM by tryptophan fluorescence quenching method; assay type: cell membranes
Outline: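 Acrylamide quenching of Trp; peptide 10 μM with 0.8 mg/mL E. coli lipid liposomes. Excitation at 295 nm, emission 310–400 nm. Read-out is the Stern–Volmer slope, with larger slopes meaning more quenching. At least two independent experiments, error given as standard deviation.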

[7] = Hemolytic activity in human RBC assessed as hemolysis at 320 to 640 uM measured after 1 hr; assay type: ADME, cell-based, Erythrocyte; details: human red blood cells (erythrocytes), read-out: Activity
Outline: (§3)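 Fresh human erythrocytes washed and resuspended in PBS to a final 4% (v/v). Incubated 1 h at 37 °C with 2-fold serial peptide dilutions from 0 to 640 μM. Supernatant absorbance at 540 nm; PBS taken as 0% and 1% Triton as 100% hemolysis. Standard deviation reported; one-way ANOVA applied.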

[8] = Stability of the compound assessed as Engyodontium album PMSF-pretreated proteinase K-mediated compound hydrolysis at 20 uM incubated for 10 mins at 70 degC by coomassie blue staining-based NuPAGE analysis; assay type: ADME; details: parengyodontium album, 1 h, in the assay text read “incubated for up to 1 hr at 37 degC” for “incubated for 10 mins at 70 degC”
Outline: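 Reactions stopped with 5 mM PMSF; PMSF-preinhibited enzyme served as control. Samples heated 70 °C for 10 min and run on 12% Bis-Tris gels with Coomassie staining. Band density normalized to T0.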

Pseudomonas aeruginosa [9] = assay: Antibacterial activity against tobramycin-pretreated Pseudomonas aeruginosa isolate 287 measured after 20 hrs by microtiter dilution method; assay type: functional; outline: as §1
[10] = Hemolytic activity in human RBC assessed as hemolysis at 40 uM measured after 1 hr; assay type: ADME, cell-based, Erythrocyte; details: human red blood cells (erythrocytes), read-out: Activity; outline: as §3
Pseudomonas aeruginosa [11] = assay: Antibacterial activity against tobramycin-pretreated Pseudomonas aeruginosa isolate 380 after 20 hrs by microtiter dilution method; assay type: functional; outline: as §1
Escherichia coli [12] = assay: Binding affinity to Escherichia coli lipid extract liposome membrane at 10 uM by tryptophan fluorescence method; assay type: cell membranes
Outline: (§4)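 Peptide at 10 μM in 10 mM Tris, 10 mM NaCl, pH 7.4, with 0.8 mg/mL E. coli total lipid extract or POPC liposomes, equilibrated overnight before recording. Trp excited at 280 nm, emission scanned 300–400 nm. After background subtraction, the wavelength of maximal emission was taken.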

Escherichia coli [13] = assay: Induction of terbium(3)-loaded Escherichia coli lipid extract liposome membrane disruption at 10 uM measured after 20 mins by fluorescence assay relative to control; assay type: cell membranes
Escherichia coli [14] = assay: Antibacterial activity against Escherichia coli K-12 measured after 20 hrs by microtiter dilution method; assay type: functional; details: K-12, 20 h; outline: as §1
Lipid bilayer [15] = assay: Binding affinity to POPC membrane at 10 uM by tryptophan fluorescence method; assay type: ADME; outline: as §4
Lipid bilayer [16] = assay: Binding affinity to 11,12-BrPC-loaded POPC membrane at 10 uM by tryptophan fluorescence method; assay type: ADME
Lipid bilayer [17] = assay: Binding affinity to terbium(3)-loaded POPC membrane at 10 uM measured for 10 mins by fluorescence assay relative to control; assay type: ADME
Outline: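 Tb3+-loaded liposomes, E. coli lipid or POPC, size-exclusion exchanged and diluted to 2.5% (v/v) in dipicolinic acid buffer, stirring. Peptide added at 10 μM. Tb3+ excited at 314 nm, emission at 544 nm recorded for 10 min. Liposome-only signal subtracted, normalized to a 0.1% Triton-lysed control as 100% disruption.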

| Substance | MIC (Pseudomonas aeruginosa [1]) [µM] | Activity (Escherichia coli [2]) | Activity (Lipid bilayer [3]) | MIC (Pseudomonas aeruginosa [4]) [µM] | MIC (Pseudomonas aeruginosa [5]) [µM] | Activity (Escherichia coli [6]) | hemolysis at 1 h, up to 640 µM [7] [%] | Stability [8] | MIC (Pseudomonas aeruginosa [9]) [µM] | hemolysis at 1 h, 40 µM [10] [%] | MIC (Pseudomonas aeruginosa [11]) [µM] | Activity (Escherichia coli [12]) | Activity (Escherichia coli [13]) [%] | MIC (Escherichia coli [14]) [µM] | Activity (Lipid bilayer [15]) | Activity (Lipid bilayer [16]) | Activity (Lipid bilayer [17]) [%] |
| --- | --- | --- | --- | --- | --- | --- | --- | --- | --- | --- | --- | --- | --- | --- | --- | --- | --- |
| H-KAAKKFAKAWAKAFKAA-NH2 | 50 | Active | Not Active | > 50 | > 50 | Active | < 1 | Unstable | > 50 | 0 | > 50 | Active | 8 | 12.5 |  |  |  |
| H-KALKKFLKAWAKLFKAL-NH2 | 3.1 | Active | Active | 6.3 | 3.1 | inactive | < 1 |  | 3.1 | 81 | 6.3 |  | 40 | 1.6 | Active | Active | 25 to 70 |
| H-KKAKAFAKAWAKAFKAA-NH2 | 25 | Active | Not Active | > 50 | 50 |  | < 1 | Unstable | 50 | 0 | > 50 | Active | 80 | 12.5 |  |  |  |
| H-KKKAAFAKAWAKAFKAA-NH2 | 50 | Active | Not Active | > 50 | 50 |  | < 1 | Unstable | > 50 | 0 | > 50 | Active | 80 | 25 |  |  |  |
| H-KKKAAFLKLWAKLFKAL-NH2 | 3.1 | Active | Active | 6.3 | 3.1 |  |  |  | 3.1 | 100 | 3.1 |  | 40 | 3.1 | Active |  | 25 to 70 |
| H-KKKKAAFAKAWAKAFAA-NH2 | 50 | Active | Not Active | > 50 | 50 |  | < 1 | Unstable | > 50 | 0 | 50 | Active |  | 12.5 |  |  |  |
| H-KKKKAAFLKLWLKLFAA-NH2 | > 50 | Active | Active | > 50 | > 50 |  |  |  | > 50 | 8 | > 50 |  | 40 | 12.5 | Active |  | 25 to 70 |
| H-KKKKKAAFAKAWAAFAA-NH2 | 25 | Active | Not Active | 50 | 25 |  | < 1 | Stable | 50 | 0 | 50 | Active |  | 6.3 |  |  |  |
| H-KKKKKALFLKLWAAFLA-NH2 | 12.5 | Active | Active | 12.5 | 6.3 |  |  |  | 6.3 | 49 | > 50 |  | 40 | 3.1 | Active |  | 25 to 70 |
| H-KKKKKKAAFAAWAAFAA-NH2 | 12.5 | Active | Not Active | 25 | 3.1 | Active | < 1 | Stable | 3.1 | 0 | 12.5 | Active | 35 | 1.6 |  |  |  |
| H-KKKKKKALFALWLAFLA-NH2 | > 50 | Active | Active | > 50 | 50 | Active |  |  | 25 | 33 | > 50 |  | 80 | 12.5 | Active | Not Active | 4 to 8 |
| H-KKLKAFLKAWAKLFKAL-NH2 | 3.1 | Active | Active | 6.3 | 3.1 |  | < 1 |  | 3.1 | 89 | 1.5 |  | 40 | 1.6 | Active |  | 25 to 70 |
